Reference: ChEMBL document CHEMBL4330168, “Monomeric and Dimeric Cytotoxic Guaianolide-Type Sesquiterpenoids from the Aerial Parts of Chrysanthemum indicum” (J Nat Prod, 2019)

Key:
CNE = assay: Cytotoxicity against human CNE1 cells after 48 hrs by MTT assay; format: functional, cell-based
Summary of the method: (§1)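 Growth inhibition in nasopharyngeal carcinoma lines (CNE1, CNE2, HONE-1, SUNE-1) and HT-29 colon cells. IC50 values are the mean ± SD of three experiments, with cisplatin as positive control.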

CNE-2 = assay: Cytotoxicity against human CNE2 cells after 48 hrs by MTT assay; format: functional, cell-based; conditions: CNE-2, 48 h; summary of the method: as §1
HONE1 cell line [1] = assay: Cytotoxicity against human HONE1 cells after 48 hrs by MTT assay; format: functional, cell-based; conditions: HONE1, 48 h; summary of the method: as §1
SUNE1 = assay: Cytotoxicity against human SUNE1 cells after 48 hrs by MTT assay; format: functional, cell-based; conditions: SUNE1, 48 h; summary of the method: as §1
HT-29 = assay: Cytotoxicity against human HT-29 cells after 48 hrs by MTT assay; format: functional, cell-based; conditions: HT-29, 48 h; summary of the method: as §1
HONE1 cell line [2] = assay: Induction of apoptosis in human HONE1 cells assessed as live cells at 1 uM after 48 hrs by Annexin V-FITC/propidium iodide staining based flow cytometry (reference value: 96.16%); format: functional
HONE1 cell line [3] = assay: Induction of apoptosis in human HONE1 cells assessed as early apoptotic cells at 1 uM after 48 hrs by Annexin V-FITC/propidium iodide staining based flow cytometry (reference value: 3.24%); format: functional
HONE1 cell line [4] = assay: Induction of apoptosis in human HONE1 cells assessed as late apoptotic cells at 1 uM after 48 hrs by Annexin V-FITC/propidium iodide staining based flow cytometry (reference value: 0.37%); format: functional
HONE1 cell line [5] = assay: Induction of apoptosis in human HONE1 cells assessed as necrotic cells at 1 uM after 48 hrs by Annexin V-FITC/propidium iodide staining based flow cytometry (reference value: 0.23%); format: functional
HONE1 cell line [6] = assay: Induction of apoptosis in human HONE1 cells assessed as live cells at 3 uM after 48 hrs by Annexin V-FITC/propidium iodide staining based flow cytometry (reference value: 96.16%); format: functional
HONE1 cell line [7] = assay: Induction of apoptosis in human HONE1 cells assessed as early apoptotic cells at 3 uM after 48 hrs by Annexin V-FITC/propidium iodide staining based flow cytometry (reference value: 3.24%); format: functional
HONE1 cell line [8] = assay: Induction of apoptosis in human HONE1 cells assessed as late apoptotic cells at 3 uM after 48 hrs by Annexin V-FITC/propidium iodide staining based flow cytometry (reference value: 0.37%); format: functional
HONE1 cell line [9] = assay: Induction of apoptosis in human HONE1 cells assessed as necrotic cells at 3 uM after 48 hrs by Annexin V-FITC/propidium iodide staining based flow cytometry (reference value: 0.23%); format: functional
HONE1 cell line [10] = assay: Induction of apoptosis in human HONE1 cells assessed as live cells at 5 uM after 48 hrs by Annexin V-FITC/propidium iodide staining based flow cytometry (reference value: 96.16%); format: functional
HONE1 cell line [11] = assay: Induction of apoptosis in human HONE1 cells assessed as early apoptotic cells at 5 uM after 48 hrs by Annexin V-FITC/propidium iodide staining based flow cytometry (reference value: 3.24%); format: functional
HONE1 cell line [12] = assay: Induction of apoptosis in human HONE1 cells assessed as late apoptotic cells at 5 uM after 48 hrs by Annexin V-FITC/propidium iodide staining based flow cytometry (reference value: 0.37%); format: functional
HONE1 cell line [13] = assay: Induction of apoptosis in human HONE1 cells assessed as necrotic cells at 5 uM after 48 hrs by Annexin V-FITC/propidium iodide staining based flow cytometry (reference value: 0.23%); format: functional
HONE1 cell line [14] = assay: Induction of apoptosis in human HONE1 cells assessed as live cells at 10 uM after 48 hrs by Annexin V-FITC/propidium iodide staining based flow cytometry (reference value: 96.16%); format: functional
HONE1 cell line [15] = assay: Induction of apoptosis in human HONE1 cells assessed as early apoptotic cells at 10 uM after 48 hrs by Annexin V-FITC/propidium iodide staining based flow cytometry (reference value: 3.24%); format: functional
HONE1 cell line [16] = assay: Induction of apoptosis in human HONE1 cells assessed as late apoptotic cells at 10 uM after 48 hrs by Annexin V-FITC/propidium iodide staining based flow cytometry (reference value: 0.37%); format: functional
HONE1 cell line [17] = assay: Induction of apoptosis in human HONE1 cells assessed as necrotic cells at 10 uM after 48 hrs by Annexin V-FITC/propidium iodide staining based flow cytometry (reference value: 0.23%); format: functional
HONE1 cell line [18] = assay: Induction of apoptosis in human HONE1 cells assessed as live cells at 20 uM after 48 hrs by Annexin V-FITC/propidium iodide staining based flow cytometry (reference value: 96.16%); format: functional
HONE1 cell line [19] = assay: Induction of apoptosis in human HONE1 cells assessed as early apoptotic cells at 20 uM after 48 hrs by Annexin V-FITC/propidium iodide staining based flow cytometry (reference value: 3.24%); format: functional
HONE1 cell line [20] = assay: Induction of apoptosis in human HONE1 cells assessed as late apoptotic cells at 20 uM after 48 hrs by Annexin V-FITC/propidium iodide staining based flow cytometry (reference value: 0.37%); format: functional
HONE1 cell line [21] = assay: Induction of apoptosis in human HONE1 cells assessed as necrotic cells at 20 uM after 48 hrs by Annexin V-FITC/propidium iodide staining based flow cytometry (reference value: 0.23%); format: functional
HONE1 cell line [22] = assay: Cell cycle arrest in human HONE1 cells assessed as accumulation at G0/G1 phase at 3 uM after 48 hrs by propidium iodide staining based flow cytometry (reference value: 55%); format: functional
HONE1 cell line [23] = assay: Cell cycle arrest in human HONE1 cells assessed as accumulation at G2/M phase at 3 uM after 48 hrs by propidium iodide staining based flow cytometry (reference value: 0.3%); format: functional
HONE1 cell line [24] = assay: Cell cycle arrest in human HONE1 cells assessed as accumulation at S phase at 3 uM after 48 hrs by propidium iodide staining based flow cytometry (reference value: 44.7%); format: functional
HONE1 cell line [25] = assay: Cell cycle arrest in human HONE1 cells assessed as accumulation at G0/G1 phase at 5 uM after 48 hrs by propidium iodide staining based flow cytometry (reference value: 55%); format: functional
HONE1 cell line [26] = assay: Cell cycle arrest in human HONE1 cells assessed as accumulation at G2/M phase at 5 uM after 48 hrs by propidium iodide staining based flow cytometry (reference value: 0.3%); format: functional
HONE1 cell line [27] = assay: Cell cycle arrest in human HONE1 cells assessed as accumulation at S phase at 5 uM after 48 hrs by propidium iodide staining based flow cytometry (reference value: 44.7%); format: functional
HONE1 cell line [28] = assay: Cell cycle arrest in human HONE1 cells assessed as accumulation at G0/G1 phase at 10 uM after 48 hrs by propidium iodide staining based flow cytometry (reference value: 55%); format: functional
HONE1 cell line [29] = assay: Cell cycle arrest in human HONE1 cells assessed as accumulation at G2/M phase at 10 uM after 48 hrs by propidium iodide staining based flow cytometry (reference value: 0.3%); format: functional
HONE1 cell line [30] = assay: Cell cycle arrest in human HONE1 cells assessed as accumulation at S phase at 10 uM after 48 hrs by propidium iodide staining based flow cytometry (reference value: 44.7%); format: functional
HONE1 cell line [31] = assay: Cell cycle arrest in human HONE1 cells assessed as accumulation at G0/G1 phase at 20 uM after 48 hrs by propidium iodide staining based flow cytometry (reference value: 55%); format: functional
HONE1 cell line [32] = assay: Cell cycle arrest in human HONE1 cells assessed as accumulation at G2/M phase at 20 uM after 48 hrs by propidium iodide staining based flow cytometry (reference value: 0.3%); format: functional
HONE1 cell line [33] = assay: Cell cycle arrest in human HONE1 cells assessed as accumulation at S phase at 20 uM after 48 hrs by propidium iodide staining based flow cytometry (reference value: 44.7%); format: functional

C=C1C(=O)O[C@@H]2[C@@H]3[C@@]4(C=C[C@@]3(C)[C@]3(C4)C(=O)O[C@@H]4[C@H]5C(C)=CC[C@H]5[C@](C)(O)C[C@H](OC(C)=O)[C@H]43)[C@](C)(O)CC[C@@H]12
IC50 (CNE): > 10 µM
IC50 (CNE-2): > 10 µM
IC50 (HONE1 cell line [1]): > 10 µM
IC50 (SUNE1): > 10 µM
IC50 (HT-29): > 10 µM

C=C1C(=O)O[C@@H]2[C@@H]3[C@@]4(C=C[C@@]3(C)[C@]3(C4)C(=O)O[C@@H]4[C@H]5C(C)=CC[C@H]5[C@](C)(O)C[C@H](OC(=O)/C(C)=C/C)[C@H]43)[C@](C)(O)CC[C@@H]12
IC50 (CNE): > 10 µM
IC50 (CNE-2): > 10 µM
IC50 (HONE1 cell line [1]): > 10 µM
IC50 (SUNE1): > 10 µM
IC50 (HT-29): > 10 µM

C=C1C(=O)O[C@@H]2[C@H]3C(C)=CC[C@H]3[C@](C)(O)C[C@H](OC(=O)/C(C)=C/C)[C@@H]12
IC50 (CNE): 7.9 µM
IC50 (CNE-2): > 10 µM
IC50 (HONE1 cell line [1]): 6.5 µM
IC50 (SUNE1): 3 µM
IC50 (HT-29): > 10 µM

C=C1C(=O)O[C@H]2[C@H]1[C@@H](O)C[C@@](C)(O)[C@]13C=C[C@](C)([C@H]21)[C@]1(C3)C(=O)O[C@@H]2[C@H]3C(C)=CC[C@H]3[C@](C)(O)C[C@H](OC(=O)/C(C)=C\C)[C@H]21
IC50 (CNE): > 10 µM
IC50 (CNE-2): > 10 µM
IC50 (HONE1 cell line [1]): > 10 µM
IC50 (SUNE1): > 10 µM
IC50 (HT-29): > 10 µM

C/C=C(\C)C(=O)O[C@H]1C[C@@](C)(O)[C@@H]2CC(=O)C(C)=C2[C@H]2OC(=O)[C@@H](C)[C@H]12
IC50 (CNE): > 10 µM
IC50 (CNE-2): > 10 µM
IC50 (HONE1 cell line [1]): > 10 µM
IC50 (SUNE1): > 10 µM
IC50 (HT-29): > 10 µM

C=C1C(=O)O[C@H]2[C@H]1[C@@H](OC(=O)/C(C)=C/C)C[C@@](C)(O)[C@]13C=C[C@](C)([C@H]21)[C@]1(C3)C(=O)O[C@@H]2[C@H]3C(C)=CC[C@H]3[C@](C)(O)C[C@H](OC(=O)/C(C)=C/C)[C@H]21
IC50 (CNE): 4.6 µM
IC50 (CNE-2): 6 µM
IC50 (HONE1 cell line [1]): 3.5 µM
IC50 (SUNE1): 4.3 µM
IC50 (HT-29): 9.6 µM
Activity (HONE1 cell line [2]): 96.45%
Activity (HONE1 cell line [3]): 2.2%
Activity (HONE1 cell line [4]): 1.14%
Activity (HONE1 cell line [5]): 0.21%
Activity (HONE1 cell line [6]): 96.38%
Activity (HONE1 cell line [7]): 3.01%
Activity (HONE1 cell line [8]): 0.45%
Activity (HONE1 cell line [9]): 0.16%
Activity (HONE1 cell line [10]): 81.86%
Activity (HONE1 cell line [11]): 15%
Activity (HONE1 cell line [12]): 2.61%
Activity (HONE1 cell line [13]): 0.53%
Activity (HONE1 cell line [14]): 65.22%
Activity (HONE1 cell line [15]): 10.54%
Activity (HONE1 cell line [16]): 23.45%
Activity (HONE1 cell line [17]): 0.79%
Activity (HONE1 cell line [18]): 56.74%
Activity (HONE1 cell line [19]): 9.33%
Activity (HONE1 cell line [20]): 27.85%
Activity (HONE1 cell line [21]): 6.08%
Activity (HONE1 cell line [22]): 44.75%
Activity (HONE1 cell line [23]): 5.93%
Activity (HONE1 cell line [24]): 49.32%
Activity (HONE1 cell line [25]): 50.22%
Activity (HONE1 cell line [26]): 7.52%
Activity (HONE1 cell line [27]): 42.25%
Activity (HONE1 cell line [28]): 40.89%
Activity (HONE1 cell line [29]): 16.52%
Activity (HONE1 cell line [30]): 42.59%
Activity (HONE1 cell line [31]): 14.01%
Activity (HONE1 cell line [32]): 38.22%
Activity (HONE1 cell line [33]): 47.77%

C/C=C(/C)C(=O)O[C@H]1C[C@@](C)(O)[C@@H]2CC(=O)C(C)=C2[C@H]2OC(=O)[C@@H](C)[C@H]12
IC50 (CNE): > 10 µM
IC50 (CNE-2): > 10 µM
IC50 (HONE1 cell line [1]): > 10 µM
IC50 (SUNE1): > 10 µM
IC50 (HT-29): > 10 µM

CC1=CC[C@@H]2[C@H]1[C@H]1OC(=O)[C@@H](C)[C@@H]1[C@H](O)C[C@@]2(C)O
IC50 (CNE): > 10 µM
IC50 (CNE-2): > 10 µM
IC50 (HONE1 cell line [1]): > 10 µM
IC50 (SUNE1): > 10 µM
IC50 (HT-29): > 10 µM
